The results in this text go back to ChEMBL document CHEMBL1149788, “Synthesis and biochemical evaluation of guanidino-alkyl-ribitol derivatives as nucleoside hydrolase inhibitors” (Eur J Med Chem, 2008).

The term Ki denotes a dissociation constant, usually derived from enzyme kinetics or from competition with a known ligand.

The first assay has as its target T1, IAG-nucleoside hydrolase (Trypanosoma vivax, UniProt Q9GPQ4).
T1 sequence (Q9GPQ4 whole entry): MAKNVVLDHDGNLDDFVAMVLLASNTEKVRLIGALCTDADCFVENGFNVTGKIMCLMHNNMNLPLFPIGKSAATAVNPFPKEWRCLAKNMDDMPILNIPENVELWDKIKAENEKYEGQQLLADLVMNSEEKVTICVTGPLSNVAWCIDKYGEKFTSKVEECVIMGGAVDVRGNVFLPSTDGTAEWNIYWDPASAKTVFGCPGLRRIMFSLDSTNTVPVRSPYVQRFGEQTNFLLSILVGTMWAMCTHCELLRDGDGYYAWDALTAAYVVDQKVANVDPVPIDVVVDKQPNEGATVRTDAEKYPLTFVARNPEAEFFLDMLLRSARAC
The experiment in a line: Inhibition of Trypanosoma vivax IAG-nucleoside hydrolase expressed in Escherichia coli WK6. The method, boiled down: (§1)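 His6-tagged enzyme purified by Ni-NTA then Superdex-200 gel filtration; concentration per monomer from ε280 47752 M⁻¹ cm⁻¹. Initial rates of hydrolysis of fixed p-nitrophenyl-β-D-ribofuranoside at ≥5 inhibitor concentrations, 50 mM phosphate pH 7.0, 35 °C. p-Nitrophenolate release read at 400 nm (ε 12 mM⁻¹ cm⁻¹). Ki from competitive-inhibition fit via Dixon plot (1/vi vs I).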
As to `OC[C@H]1NC[C@H](O)[C@@H]1O` [IMINORIBITOL], the Ki stood at 6.1 µM. Still for that read-out and setting: for `N=C(N)Nc1ccc(CN2C[C@H](O)[C@H](O)[C@H]2CO)cc1` the value was 7 µM; for `NC(N)=NCCC[C@@H]1O[C@H](CO)[C@@H](O)[C@H]1O`, 677 µM; for `N=C(N)c1ccc(CN2C[C@H](O)[C@H](O)[C@H]2CO)cc1`, 6.7 µM. In turn, `NC(N)=NCCN1C[C@H](O)[C@H](O)[C@H]1CO` showed a Ki of 286 µM. Regarding `NC(N)=NC[C@@H]1O[C@H](CO)[C@@H](O)[C@H]1O`, the Ki was found to be 545 µM. `NC(N)=NCC[C@@H]1O[C@H](CO)[C@@H](O)[C@H]1O` yielded a Ki of 309 µM. Take `C[N+](C)(C)C[C@@H]1O[C@H](CO)[C@@H](O)[C@H]1O`: the Ki stood at 1280 µM. The same measure, in the same setting: for `N=C(N)NCCCN1C[C@H](O)[C@H](O)[C@H]1CO` the value was 40 µM; for `NC(=O)[C@@H]1O[C@H](CO)[C@H](O)[C@@H]1O`, 4500 µM. In the case of `OCC1[C@@H](O)[C@@H](O)CN1Cc1ccccc1` (single isomer, unassigned), the Ki was 59 µM.

`N=C(N)NCC[C@@H]1N[C@H](CO)[C@@H](O)[C@H]1O` yielded a Ki of 18 µM.

Regarding `CC(C[C@@H]1O[C@H](CO)[C@@H](O)[C@H]1O)N=C(N)N` (some centres undefined), the Ki stood at 685 µM.

The target in the next assay is T2, IAG-nucleoside hydrolase (Trypanosoma vivax) (UniProt Q9GPQ4).
T2 sequence (whole entry): T1 sequence (Q9GPQ4 whole entry)
The experiment in a line: Binding affinity to Trypanosoma vivax IAG-nucleoside hydrolase. The method, boiled down: as §1
The compound `O[C@@H]1[C@H](O)[C@H](O)CO[C@H]1O` had an Activity of 148 mM.
